Assay results pooled from the literature.
Compare with care: the assays were run in different laboratories.
Read-out: enzyme activity
Action: inhibitor
mraY: mraY (Staphylococcus aureus, UniProt Q2FZ93)
TOP2A: DNA topoisomerase 2-alpha (TOP2A, Homo sapiens, UniProt P11388)
TNKS2: Poly [ADP-ribose] polymerase tankyrase-2 (TNKS2, Homo sapiens, UniProt Q9H2K2)
FLT3 ITD: Receptor-type tyrosine-protein kinase FLT3 (FLT3, Homo sapiens, UniProt P36888, ITD)

| SMILES | target | test | IC50 |
| --- | --- | --- | --- |
| CCCCCCC#Cc1cncc(-c2nnc(SCc3cc([N+](=O)[O-])cc([N+](=O)[O-])c3)n2CCOC2OC(CN)C(O)C2O)c1 (stereo not drawn) | mraY |  | 78000 nM |
| Cc1n[nH]c2ccc3nc(-c4ccc(C(=O)NCCN(C)C)cc4F)c4c(c3c12)CCCCC4 | Receptor-type tyrosine-protein kinase FLT3 (FLT3, Homo sapiens, UniProt P36888) |  | 138 nM |
| COc1cccc(Nc2nc(-c3ccncc3)nc3c2CNCC3)c1 | TOP2A |  | 120000 nM |
| CN(C)CCNC(=O)c1ccc(-c2nc3ccc4[nH]ncc4c3c3c2CCCCC3)cc1 | Receptor-type tyrosine-protein kinase FLT3 (FLT3, Homo sapiens, UniProt P36888, F691L) |  | 287 nM |
| CCCCCCC#Cc1cncc(-c2nnc(SCc3cc([N+](=O)[O-])cc([N+](=O)[O-])c3)n2C2CCNCC2)c1 | mraY |  | ~100000 nM |
| Cc1n[nH]c2ccc3nc(-c4ccc(C(=O)NCCN(C)C)cc4)c4c(c3c12)CCCCC4 | Receptor-type tyrosine-protein kinase FLT3 (FLT3, Homo sapiens, UniProt P36888, D835Y) |  | 34 nM |
| CN(C)c1cccc(Nc2nc(-c3ccncc3)nc3c2CNCC3)c1 | TOP2A |  | 140000 nM |
| CC(C)(O)c1ccc(-c2nc3cc(NC(=O)c4cnc(OCc5ccccc5)nc4)ccc3c(=O)[nH]2)cc1 | TNKS2 |  | 16.3 nM |
| CN(C)CCNC(=O)c1ccc(-c2nc3ccc4[nH]ncc4c3c3c2CCCCC3)cn1 | FLT3 ITD |  | 420 nM |
| Cn1cc(C2=C(c3cn(CCCSC(=N)N)c4ccccc34)C(=O)NC2=O)c2ccccc21 | Mitogen-activated protein kinase kinase kinase 8 (MAP3K8, Homo sapiens, UniProt P41279) |  | 11000 nM |
| CNc1cccc(Nc2nc(-c3ccncc3)nc3c2CNCC3)c1 | TOP2A |  | 160000 nM |
| COc1cc(-c2ccccc2)ncc1C(=O)Nc1ccc2c(=O)[nH]c(-c3ccc(C(C)(C)O)cc3)nc2c1 | TNKS2 |  | 3.46 nM |
| Cc1cc2c(cc1C)N[C@H](c1ccccc1)[C@@H](O)C(=O)N2 | Aurora kinase C (AURKC, Homo sapiens, UniProt Q9UQB9) | ELISA | 211 nM |
| CC(C)(O)c1ccc(-c2nc3cc(NC(=O)c4ccc(-c5ccccc5)nc4)ccc3c(=O)[nH]2)cc1 | TNKS2 |  | 10.6 nM |
| O=C(NC1CCCCC1)c1ccc(-c2nc3ccc4[nH]ncc4c3c3c2CCCC3)cc1 | FLT3 ITD |  | > 1000 nM |
